A short description of data set [1]: Selectivity ratio of IC50 for human recombinant His-tagged MGL expressed in Escherichia coli BL21 DE3 cells to IC50 for rat recombinant His/GST-tagged FAAH expressed in Escherichia coli cells by fluorescence based assay.
The nature of data set [2]: Stability in rat liver microsomes assessed as half life. The class given is ADME, Microsome. Put shortly:
(§1)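 Stability assessed as half-life in human, rat and mouse plasma and gastric fluid, and in human, rat and mouse liver microsomal preparations.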

Data set [3] in a line: Stability in mouse gastric fluid assessed as half life. The class given is ADME, tissue-based, Gastric juice. In a few lines:
as §1

A short description of data set [4]: Stability in human gastric fluid assessed as half life. The class given is ADME, tissue-based, Gastric juice. Put shortly: as §1
Data set [5] can be described thus: Stability in mouse plasma assessed as half life. The data set is classed as ADME, cell-free. In a few lines: as §1
The target in data set [6] is Cannabinoid receptor 2 (Mus musculus) (UniProt P47936). The experiment in a line: Displacement of [3H]CP55940 from mouse CB2 receptor expressed in HEK293 cells by competition-equilibrium binding analysis. The data set is classed as cell-based. Put shortly: (§2)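 HEK293 cell membranes expressing mouse or human CB2; competition-equilibrium binding against [3H]CP-55,940.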

Data set [7] is described as follows: Stability in human liver microsomes assessed as half life. The class given is ADME, Microsome. In a few lines: as §1
A short description of data set [8]: Stability in mouse liver microsomes assessed as half life. The class given is ADME, Microsome. In a few lines: as §1
Data set [9] is described as follows: Stability in rat gastric fluid assessed as half life. The class given is ADME, tissue-based, Gastric juice. Put shortly:
as §1

Data set [10] concerns the target Cannabinoid receptor 1 (Rattus norvegicus) (UniProt P20272). Nature of the data set: Displacement of [3H]CP55940 from CB1 receptor in rat brain by competition-equilibrium binding analysis. The data set is classed as tissue-based. Put shortly: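 Rat brain membranes as CB1 source; competition-equilibrium binding against [3H]CP-55,940.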
Target sequence in this assay (P20272 whole entry): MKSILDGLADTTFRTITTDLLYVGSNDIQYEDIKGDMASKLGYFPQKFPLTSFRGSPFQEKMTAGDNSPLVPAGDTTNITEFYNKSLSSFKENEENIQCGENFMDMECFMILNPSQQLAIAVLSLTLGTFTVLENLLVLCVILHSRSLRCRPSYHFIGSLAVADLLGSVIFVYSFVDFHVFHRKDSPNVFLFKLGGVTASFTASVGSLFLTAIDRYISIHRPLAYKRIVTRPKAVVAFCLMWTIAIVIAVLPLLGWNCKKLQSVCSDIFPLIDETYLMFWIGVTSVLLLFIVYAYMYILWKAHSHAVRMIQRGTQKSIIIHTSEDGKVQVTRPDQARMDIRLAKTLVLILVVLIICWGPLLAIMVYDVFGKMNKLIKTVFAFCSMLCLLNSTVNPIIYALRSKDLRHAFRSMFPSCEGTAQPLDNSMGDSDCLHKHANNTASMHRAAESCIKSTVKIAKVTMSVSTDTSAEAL
A short description of data set [11]: Selectivity ratio of IC50 for human full length ABHD6 expressed in Escherichia coli cells to IC50 for rat recombinant His/GST-tagged FAAH expressed in Escherichia coli cells by fluorescence based assay.
The target of a further data set is T1, Monoglyceride lipase (Homo sapiens, UniProt Q99685).
T1 sequence (Q99685 whole entry): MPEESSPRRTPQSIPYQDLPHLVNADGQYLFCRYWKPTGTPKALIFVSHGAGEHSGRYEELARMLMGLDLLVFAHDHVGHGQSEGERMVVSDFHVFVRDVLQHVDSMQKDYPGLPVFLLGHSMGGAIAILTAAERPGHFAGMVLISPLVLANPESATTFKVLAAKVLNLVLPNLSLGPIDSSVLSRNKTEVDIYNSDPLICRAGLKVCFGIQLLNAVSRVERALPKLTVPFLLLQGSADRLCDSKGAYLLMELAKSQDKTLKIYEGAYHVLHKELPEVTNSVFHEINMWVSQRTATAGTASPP
Nature of the data set: Inhibition of human recombinant His-tagged MGL expressed in Escherichia coli BL21 DE3 cells using AHMMCE as substrate preincubated with enzyme for 15 mins followed by substrate addition and measured after every 15 mins for 3 hrs by fluorescence based assay. In a few lines: (§3)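 Fluorescent enzyme assay in throughput format. Human recombinant FAAH or purified rat FAAH used arachidonoyl 7-amino-4-methylcoumarin amide as substrate; human recombinant MGL was run by a similar fluorometric procedure.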

The target of data set [12] is T2, Fatty-acid amide hydrolase 1 (Rattus norvegicus, UniProt P97612).
T2 sequence (P97612 whole entry): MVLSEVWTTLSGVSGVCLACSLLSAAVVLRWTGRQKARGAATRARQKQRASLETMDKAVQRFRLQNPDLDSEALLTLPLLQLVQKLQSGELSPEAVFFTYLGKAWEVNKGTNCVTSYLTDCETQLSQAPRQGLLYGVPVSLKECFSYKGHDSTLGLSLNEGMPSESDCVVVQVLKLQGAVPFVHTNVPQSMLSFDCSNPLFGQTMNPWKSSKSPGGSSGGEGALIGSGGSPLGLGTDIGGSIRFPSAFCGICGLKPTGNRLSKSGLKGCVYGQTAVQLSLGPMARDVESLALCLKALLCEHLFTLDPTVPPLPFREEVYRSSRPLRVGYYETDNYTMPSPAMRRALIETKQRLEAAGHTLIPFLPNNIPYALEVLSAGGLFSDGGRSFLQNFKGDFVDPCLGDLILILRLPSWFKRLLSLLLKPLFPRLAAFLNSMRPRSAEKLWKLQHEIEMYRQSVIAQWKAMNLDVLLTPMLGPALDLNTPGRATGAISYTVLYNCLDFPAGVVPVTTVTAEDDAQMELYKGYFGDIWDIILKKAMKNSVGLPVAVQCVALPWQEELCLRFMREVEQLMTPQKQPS
Nature of the data set: Inhibition of rat recombinant His/GST-tagged FAAH expressed in Escherichia coli cells using AAMCA as substrate incubated for 15 mins followed by substrate addition and measured after every 20 mins for 4 hrs by fluorescence based assay. In a few lines: as §3

The nature of data set [13]: Stability in human plasma assessed as half life. The class given is ADME, cell-free. In a few lines:
as §1

Data set [14] is filed under the species Homo sapiens. Nature of the data set: Selectivity ratio of IC50 for human recombinant His-tagged MGL expressed in Escherichia coli BL21 DE3 cells to IC50 for human recombinant MBP-tagged FAAH expressed in Escherichia coli cells by fluorescence based assay.
Data set [15] is described as follows: Stability in rat plasma assessed as half life. The data set is classed as ADME, cell-free. Put shortly:
as §1

For data set [16], the target named is Cannabinoid receptor 2 (Homo sapiens) (UniProt P34972). Nature of the data set: Displacement of [3H]CP55940 from human CB2 receptor expressed in HEK293 cells by competition-equilibrium binding analysis. The data set is classed as cell-based. Put shortly:
as §2

Data set [17] is filed under the species Homo sapiens. The experiment in a line: Selectivity ratio of IC50 for human full length ABHD6 expressed in Escherichia coli cells to IC50 for human recombinant MBP-tagged FAAH expressed in Escherichia coli cells by fluorescence based assay.
For data set [18], the target named is Cannabinoid receptor 1 (Rattus norvegicus) (UniProt P20272). Nature of the data set: Displacement of [3H]CP55940 from CB1 receptor in rat brain by competition-equilibrium binding analysis.
Target sequence in this assay (P20272 whole entry, looked up): as the sequence (P20272 whole entry) above
Data set [19] has as its target T3, Fatty-acid amide hydrolase 1 (Homo sapiens, UniProt O00519).
T3 sequence (O00519 whole entry): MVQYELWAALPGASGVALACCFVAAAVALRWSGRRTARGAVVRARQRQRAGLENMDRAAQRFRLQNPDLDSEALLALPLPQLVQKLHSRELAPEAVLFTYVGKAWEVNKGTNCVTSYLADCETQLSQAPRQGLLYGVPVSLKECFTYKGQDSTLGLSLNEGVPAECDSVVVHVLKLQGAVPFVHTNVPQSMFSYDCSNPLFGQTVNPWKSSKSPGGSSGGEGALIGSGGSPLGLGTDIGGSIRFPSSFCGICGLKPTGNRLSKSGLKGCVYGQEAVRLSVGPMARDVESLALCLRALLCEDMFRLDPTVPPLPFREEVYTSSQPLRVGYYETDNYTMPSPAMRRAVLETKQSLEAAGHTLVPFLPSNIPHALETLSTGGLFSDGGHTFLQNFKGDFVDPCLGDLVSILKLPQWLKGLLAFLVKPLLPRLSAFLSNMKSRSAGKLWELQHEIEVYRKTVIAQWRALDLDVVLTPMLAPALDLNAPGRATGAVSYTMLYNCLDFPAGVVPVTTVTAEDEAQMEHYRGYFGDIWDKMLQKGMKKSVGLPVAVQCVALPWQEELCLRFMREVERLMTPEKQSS
The experiment in a line: Inhibition of human recombinant MBP-tagged FAAH expressed in Escherichia coli cells using AAMCA as substrate incubated for 15 mins followed by substrate addition and measured after every 20 mins for 4 hrs by fluorescence based assay. In a few lines: as §3

The source made the active and inactive calls. The rule behind the calls is not given here.

Data on six molecules can be found in ChEMBL document CHEMBL4359929, “Piperidine and piperazine inhibitors of fatty acid amide hydrolase targeting excitotoxic pathology” (Bioorg Med Chem, 2019).

Sequence of Cannabinoid receptor 2 (Mus musculus) (P47936 whole entry): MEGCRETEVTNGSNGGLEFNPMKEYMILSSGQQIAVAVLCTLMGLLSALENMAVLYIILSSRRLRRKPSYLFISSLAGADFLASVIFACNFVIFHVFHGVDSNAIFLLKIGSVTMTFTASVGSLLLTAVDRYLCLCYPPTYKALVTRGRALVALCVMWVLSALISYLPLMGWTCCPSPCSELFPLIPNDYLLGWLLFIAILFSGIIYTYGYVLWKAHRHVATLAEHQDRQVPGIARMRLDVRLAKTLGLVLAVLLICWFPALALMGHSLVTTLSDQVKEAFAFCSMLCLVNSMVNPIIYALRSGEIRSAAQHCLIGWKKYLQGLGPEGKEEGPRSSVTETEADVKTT
Sequence of Cannabinoid receptor 2 (Homo sapiens) (P34972 whole entry): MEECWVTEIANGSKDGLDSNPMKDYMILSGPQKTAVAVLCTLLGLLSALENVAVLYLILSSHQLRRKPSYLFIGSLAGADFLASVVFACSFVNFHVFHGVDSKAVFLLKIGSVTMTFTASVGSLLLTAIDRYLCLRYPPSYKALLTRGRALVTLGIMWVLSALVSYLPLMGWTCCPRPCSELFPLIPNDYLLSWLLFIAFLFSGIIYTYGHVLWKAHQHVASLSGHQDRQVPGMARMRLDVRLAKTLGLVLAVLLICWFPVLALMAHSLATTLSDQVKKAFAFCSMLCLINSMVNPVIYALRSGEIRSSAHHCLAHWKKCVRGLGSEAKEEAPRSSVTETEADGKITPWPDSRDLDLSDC

Take `CN1CCN(c2cccc(OC(=O)N3CCC(c4ccc(F)cc4)CC3)c2)CC1`: the Ratio IC50 (in [1]; in data set [11]; in the data set filed under Homo sapiens [14]; in the data set listed under Homo sapiens [17]) was over 1000 in each case. Besides, the half-life in data set [2] is 15 to 25 min; in [3], over 60 min; in [4], over 60 min; in [5], over 60 min; in data set [7] it was 15 to 25 min; in [8], 15 to 25 min. The half-life in data set [9], in data set [13] and in data set [15] was over 60 min in each case. The outcome in data set [6], in data set [10], in data set [16] and in [18] was inactive. The values for the IC50 (on Monoglyceride lipase; in data set [12]; in [19]) were over 1000 nM, 9.4 nM and 33.2 nM, respectively.
Take `O=C(Oc1cccc(N2CCS(=O)(=O)CC2)c1)N1CCN(Cc2cccc(Oc3ccccc3)c2)CC1`: the Ratio IC50 (in [1]; in data set [11]; in the data set listed under Homo sapiens [14]; in the data set listed under Homo sapiens [17]) was over 1000 each time. In addition, the half-life in data set [2] was 15 to 25 min; in data set [3], over 60 min; in [4] it was over 60 min; in data set [5], over 60 min; in [7], 15 to 25 min; in data set [8] it was 15 to 25 min. The half-life in data set [9], in [13] and in data set [15] was over 60 min each time. Besides, the result in data set [6], in [10], in data set [16] and in data set [18] was inactive. The IC50 at Monoglyceride lipase was over 1000 nM; in [12] it was 2.2 nM; in [19] it was 2.3 nM.
Take `O=C(Oc1cccc(N2CCS(=O)(=O)CC2)c1)N1CCN(Cc2cccc(-c3ccccc3)c2)CC1`: the Ratio IC50 (in data set [1]; in [11]; in the data set filed under Homo sapiens [14]; in the data set filed under Homo sapiens [17]) was over 1000 in each case. Further, the half-life in data set [2] was 15 to 25 min; in [3], over 60 min; in data set [4], over 60 min; in data set [5], over 60 min; in data set [7], 15 to 25 min; in data set [8], 15 to 25 min. Further, the half-life in [9], in [13] and in [15] was over 60 min throughout. Further, the result in data set [6], in [10], in data set [16] and in data set [18] was inactive. Also, the IC50 at Monoglyceride lipase is over 1000 nM; in data set [12] it was 2.1 nM; in [19] it was 1.9 nM.
As to `N#Cc1ccc(C2CCN(C(=O)Oc3cccc(N4CCS(=O)(=O)CC4)c3)CC2)cc1`, the Ratio IC50 (in [1]; in [11]; in the data set listed under Homo sapiens [14]; in the data set filed under Homo sapiens [17]) was over 1000 in each case. For the same molecule, the half-life is 15 to 25 min in data set [2]; over 60 min in [3]; over 60 min in data set [4]; over 60 min in [5]; 15 to 25 min in data set [7]; 15 to 25 min in data set [8]. The half-life in [9], in data set [13] and in [15] was over 60 min each time. The outcome in [6], in data set [10], in [16] and in [18] was inactive. In addition, the IC50 is over 1000 nM at Monoglyceride lipase, 9.9 nM in [12] and 22.7 nM in data set [19].
Consider `O=C(Oc1cccc(N2CCS(=O)(=O)CC2)c1)N1CCN(c2ccccc2)CC1`, for which the Ratio IC50 (in [1]; in data set [11]; in the data set filed under Homo sapiens [14]; in the data set listed under Homo sapiens [17]) was over 1000 in each case. In addition, the half-life is 15 to 25 min in [2]; over 60 min in data set [3]; over 60 min in [4]; over 60 min in data set [5]; 15 to 25 min in data set [7]; 15 to 25 min in data set [8]. In addition, the half-life in data set [9], in data set [13] and in data set [15] was over 60 min throughout. For the same molecule, the result in [6], in [10], in data set [16] and in data set [18] was inactive. Also, the figures for the IC50 (on Monoglyceride lipase; in [12]; in data set [19]) were over 1000 nM, 8 nM and 15 nM, respectively.
Consider `O=C(Oc1cccc(N2CCS(=O)(=O)CC2)c1)N1CCC(c2ccc(OC(F)(F)F)cc2)CC1`, for which the Ratio IC50 (in data set [1]; in data set [11]; in the data set listed under Homo sapiens [14]; in the data set filed under Homo sapiens [17]) was over 1000 each time. For the same molecule, the half-life in data set [2] was 15 to 25 min; in [3], over 60 min; in data set [4], over 60 min; in data set [5] it was over 60 min; in [7], 15 to 25 min; in [8] it was 15 to 25 min. Further, the half-life in data set [9], in [13] and in data set [15] was over 60 min throughout. Besides, the result in data set [6], in [10], in data set [16] and in data set [18] was inactive. Moreover, the concentration for half-maximal inhibition (IC50) on Monoglyceride lipase was over 1000 nM; in data set [12], 4 nM; in data set [19], 3.7 nM.
